Source: ChEMBL document CHEMBL2157918, “Design and synthesis of 1H-1,2,3-triazoles derived from econazole as antitubercular agents” (Bioorg Med Chem Lett, 2012)
In brackets after ≈: the same amount, converted by molar mass.

Tests used:
[1] = system: Mycobacterium tuberculosis; assay: Antitubercular activity against Mycobacterium tuberculosis H37Rv expressing GFP after 7 days by reporter gene assay; format: functional; conditions: 168 h
Outline: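 Compound dissolved in DMSO, two-fold dilutions in 7H9 broth; Mtb H37Rv-GFP grown in Middlebrook 7H9, inoculum 2 × 10⁵ CFU/mL, exposed 7 days. Fluorescence read; MIC = lowest concentration inhibiting fluorescence by 90% versus bacteria-only wells.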

[2] = system: Candida albicans; assay: Antifungal activity against Candida albicans ATCC 90027 after 48 hrs by broth microdilution method; format: functional; conditions: ATCC 90027, 48 h
Outline: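 Broth microdilution with two-fold compound dilutions in tryptic soy broth. C. albicans grown in the same medium was exposed for 48 h. Growth was visualized with Alamar Blue. MIC was taken as the lowest concentration that inhibited the Alamar Blue color change.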

[3] = system: Vero; assay: Cytotoxicity against african green monkey Vero cells after 3 days by MTT assay; format: cell-based; conditions: Chlorocebus sabaeus, 72 h
Outline: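 Early-log-phase Vero cell suspension was exposed to serially diluted compounds (initially in DMSO) in RPMI 1640 for 3 days and read by MTT assay. Effect was normalized to DMSO-only wells and IC50 was calculated.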

[4] = Selectivity index, ratio of IC50 for african green monkey Vero cells to MIC90 for Mycobacterium tuberculosis H37Rv; format: functional
Outline: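 Vero cells in early log phase, in RPMI 1640, exposed to serial compound dilutions for 3 days; viability by MTT assay; effect normalized to DMSO-only wells, IC50 by curve fitting. SI = Vero IC50 over Mtb H37Rv-GFP MIC (90% fluorescence inhibition, 7-day 7H9 exposure, 2 × 10⁵ CFU/mL inoculum).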

[5] = system: Mycobacterium tuberculosis; assay: Ratio of econazole MIC90 to compound MIC90 for Mycobacterium tuberculosis H37Rv; format: functional

OCc1cn(CC(OCc2ccc(Cl)cc2)c2ccc(Cl)cc2Cl)nn1 (stereo not given)
MIC90 [1]: > 256 µg/mL | MIC [2]: > 256 µg/mL | IC50 [3]: 19.8 µg/mL (≈ 48 µM)

Clc1ccc(COC(Cn2cc(C3CCCCC3)nn2)c2ccc(Cl)cc2Cl)cc1 (stereo not given)
MIC90 [1]: > 256 µg/mL | MIC [2]: > 256 µg/mL | IC50 [3]: > 12.5 µg/mL

CC(C)(C)c1cn(CC(OCc2ccc(Cl)cc2)c2ccc(Cl)cc2Cl)nn1 (stereo not given)
MIC90 [1]: > 256 µg/mL | MIC [2]: > 256 µg/mL | IC50 [3]: > 25 µg/mL

Nc1cccc(-c2cn(CC(OCc3ccc(Cl)cc3)c3ccc(Cl)cc3Cl)nn2)c1 (stereo not given)
MIC90 [1]: > 256 µg/mL | MIC [2]: > 256 µg/mL | IC50 [3]: > 50 µg/mL

Nc1ccc(-c2cn(CC(OCc3ccc(Cl)cc3)c3ccc(Cl)cc3Cl)nn2)cc1 (stereo not given)
MIC90 [1]: 256 µg/mL (≈ 540 µM) | MIC [2]: > 256 µg/mL | IC50 [3]: > 50 µg/mL

Clc1ccc(COC(Cn2cc(-c3ccccn3)nn2)c2ccc(Cl)cc2Cl)cc1 (stereo not given)
MIC90 [1]: 256 µg/mL (≈ 557 µM) | MIC [2]: > 256 µg/mL | IC50 [3]: > 50 µg/mL

OC(Cn1ccnn1)c1ccc(Cl)cc1Cl (stereo not given)
MIC90 [1]: 256 µg/mL (≈ 992 µM) | MIC [2]: > 256 µg/mL | IC50 [3]: > 200 µg/mL

OC(Cn1nnc2ccccc21)c1ccc(Cl)cc1Cl (stereo not given)
MIC90 [1]: > 256 µg/mL | MIC [2]: > 256 µg/mL | IC50 [3]: > 100 µg/mL

Clc1ccc(COC(Cn2ccnn2)c2ccc(Cl)cc2Cl)cc1 (stereo not given)
MIC90 [1]: 64 µg/mL (≈ 167 µM) | MIC [2]: > 256 µg/mL | IC50 [3]: > 12.5 µg/mL

Clc1ccc(COC(Cn2nnc3ccccc32)c2ccc(Cl)cc2Cl)cc1 (stereo not given)
MIC90 [1]: 128 µg/mL (≈ 296 µM) | MIC [2]: > 256 µg/mL | IC50 [3]: > 12.5 µg/mL

CCCCc1cn(CC(O)c2ccc(Cl)cc2Cl)nn1 (stereo not given)
Selectivity Index [4]: 1 | MIC90 [1]: 8 µg/mL (≈ 25.5 µM) | MIC [2]: > 256 µg/mL | Ratio [5]: 2 | IC50 [3]: 23.3 µg/mL (≈ 74.1 µM)

OCCc1cn(CC(O)c2ccc(Cl)cc2Cl)nn1 (stereo not given)
MIC90 [1]: 256 µg/mL (≈ 847 µM) | MIC [2]: > 256 µg/mL | IC50 [3]: 274 µg/mL (≈ 907 µM)

OCc1cn(CC(O)c2ccc(Cl)cc2Cl)nn1 (stereo not given)
MIC90 [1]: > 256 µg/mL | IC50 [3]: > 100 µg/mL

OC(Cn1cc(C2CCCCC2)nn1)c1ccc(Cl)cc1Cl (stereo not given)
Selectivity Index [4]: 1 | MIC90 [1]: 16 µg/mL (≈ 47 µM) | MIC [2]: > 256 µg/mL | IC50 [3]: 31.9 µg/mL (≈ 93.9 µM)

CC(C)(C)c1cn(CC(O)c2ccc(Cl)cc2Cl)nn1 (stereo not given)
MIC90 [1]: 32 µg/mL (≈ 102 µM) | MIC [2]: 256 µg/mL (≈ 815 µM) | IC50 [3]: 33.9 µg/mL (≈ 108 µM)

Nc1cccc(-c2cn(CC(O)c3ccc(Cl)cc3Cl)nn2)c1 (stereo not given)
MIC90 [1]: 32 µg/mL (≈ 91.6 µM) | MIC [2]: > 256 µg/mL | IC50 [3]: 26.8 µg/mL (≈ 76.7 µM)

Nc1ccc(-c2cn(CC(O)c3ccc(Cl)cc3Cl)nn2)cc1 (stereo not given)
MIC90 [1]: 32 µg/mL (≈ 91.6 µM) | MIC [2]: > 256 µg/mL | IC50 [3]: 33.9 µg/mL (≈ 97.2 µM)

OC(Cn1cc(-c2ccccn2)nn1)c1ccc(Cl)cc1Cl (stereo not given)
MIC90 [1]: 32 µg/mL (≈ 95.5 µM)

CCCCc1cn(CC(OCc2ccc(Cl)cc2)c2ccc(Cl)cc2Cl)nn1 (stereo not given)
MIC90 [1]: 128 µg/mL (≈ 292 µM) | MIC [2]: > 256 µg/mL | IC50 [3]: 10.6 µg/mL (≈ 24.2 µM)

CCCCc1cn(CC(OCc2ccc(OC(F)(F)F)cc2)c2ccc(Cl)cc2Cl)nn1 (stereo not given)
MIC90 [1]: > 256 µg/mL | MIC [2]: > 256 µg/mL | IC50 [3]: 63.4 µg/mL (≈ 130 µM)

CCCCc1cn(CC(OCc2ccc(F)cc2F)c2ccc(Cl)cc2Cl)nn1 (stereo not given)
MIC90 [1]: > 256 µg/mL | MIC [2]: > 256 µg/mL | IC50 [3]: 21 µg/mL (≈ 47.7 µM)

OCCc1cn(CC(OCc2ccc(Cl)cc2)c2ccc(Cl)cc2Cl)nn1 (stereo not given)
MIC90 [1]: > 256 µg/mL | MIC [2]: > 256 µg/mL | IC50 [3]: 24.3 µg/mL (≈ 57 µM)

OCCc1cn(CC(OCc2ccc(OC(F)(F)F)cc2)c2ccc(Cl)cc2Cl)nn1 (stereo not given)
MIC90 [1]: > 64 µg/mL | MIC [2]: > 64 µg/mL

OCCc1cn(CC(OCc2ccc(F)cc2F)c2ccc(Cl)cc2Cl)nn1 (stereo not given)
MIC90 [1]: 128 µg/mL (≈ 299 µM) | MIC [2]: > 256 µg/mL | IC50 [3]: 33.7 µg/mL (≈ 78.6 µM)

Clc1ccc(COC(Cn2ccnc2)c2ccc(Cl)cc2Cl)cc1 (stereo not given) [ECONAZOLE]
Selectivity Index [4]: 1 | MIC90 [1]: 16 µg/mL (≈ 41.9 µM) | MIC [2]: 16 µg/mL (≈ 41.9 µM)

CO[C@H]1/C=C/O[C@@]2(C)Oc3c(C)c(O)c4c(O)c(c(/C=N/N5CCN(C)CC5)c(O)c4c3C2=O)NC(=O)/C(C)=C\C=C\[C@H](C)[C@H](O)[C@@H](C)[C@@H](O)[C@@H](C)[C@H](OC(C)=O)[C@@H]1C [RIFAMPIN]
MIC90 [1]: 0.0625 µg/mL (≈ 0.0759 µM)
